Measured values published in article PMC3063487 (Bioconjugate chemistry, 2011).
Values joined by “and” are separate entries in the source; they are usually repeats but may differ in a detail not shown here. Equal values may be shown once. “Also recorded” adds a separate entry of the source.

Tests used:
human B cells = assay: Human B cell proliferation; type: cell-based; settings: human PBMC, four days
Outline: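 Human PBMC from blood-bank buffy coats, from three donors. Cells were labelled with 10 μM CFSE in saline for 10 min, washed, then exposed to 1 or 10 μM test compound for four days. Cells were surface-stained for CD19. Proliferation of the CD19-gated B cells was scored by flow cytometry as CFSE dilution. Representative of two independent experiments.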

NFκB-bla Raw 264.7 cells = assay: In vitro NFkB activation using NFκB-bla Raw 264.7 cells; type: cell-based, murine; settings: Mus musculus, RAW264.7, 16 h; for EC50: read-out: EC50 NFkB-RAW; for maximal fold induction: read-out: Imax NFkB-RAW (RR)
Outline: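 NFκB-bla RAW 264.7 cells at 5×10^4 per well in OptiMEM with 0.5% dialyzed FBS, 0.1 mM non-essential amino acids, 1 mM pyruvate, 10 mM HEPES pH 7.3 and penicillin/streptomycin. Test compound came from 10 or 50 mM DMSO stocks, was serially diluted in DMSO, then in medium.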

murine primary BMDM = assay: In vitro cytokine induction in bone marrow derived macrophages; type: cell-based, mouse (C57BL/6); settings: for EC50: Mus musculus, BMDM, 18 h, read-out: EC50 BMDM; for Imax BMDM (IL-6 ng/ml): maximum level of IL-6 induction, 18 hours
Outline: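 Bone marrow-derived macrophages from C57BL/6 mice at 5×10^4 cells per well. Cells were given serially diluted test compound, from 50–100 mM DMSO stocks, for 18 h at 37°C, 5% CO2. Supernatant IL-6 was measured by ELISA, detection limit 15 pg/mL. Curves were fitted by nonlinear regression to give EC50 and maximal IL-6 induction. Representative of two independent experiments.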

Protein binding assay = type: in vitro ADME; settings: bovine, dialyzed fetal bovine serum
Pharmacokinetic = type: in vivo, mouse (C57BL/6); settings: for AUC: C57BL/6, mouse, iv, 500 nmol
[1] = Solubility study in deionized water; settings: for Water Solubility: saturated solution in deionized water, osmometer
C57BL/6 mice = assay: Pharmacodynamic; type: in vivo, mouse (C57BL/6); settings: 200 nmol i.v., all time points analyzed
Outline: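 Female C57BL/6 mice, 5 per group, received 200 nmol test compound intravenously. Sera were collected 2, 4, 6, 24 and 48 h after injection and held at −20°C. IL-6 and TNF-α were measured by Luminex bead assay, with detection limits of 5 and 10 pg/mL. Means ± SEM of five mice were compared with vehicle and unconjugated ligand by one-way ANOVA with Bonferroni post hoc test.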

dialyzed serum proteins = assay: Protein binding assay; type: in vitro ADME; settings: rapid equilibrium dialysis, dialyzed fetal bovine serum, UV 282 nm
human PBMC = assay: Cytokine induction by human PBMC; type: cell-based; settings: 1 or 10 μM, 18 hours

Compound | B cell proliferation (human B cells; 1 μM) | EC50 (NFκB-bla Raw 264.7 cells) | maximal fold induction (NFκB-bla Raw 264.7 cells) | EC50 (murine primary BMDM) | Imax BMDM (IL-6 ng/ml) (murine primary BMDM) | fraction unbound (Protein binding assay) | AUC (Pharmacokinetic; in vivo) | Water solubility (in words) ([1]; deionized water) | Water Solubility [1] | Serum cytokine levels (IL-6, TNF-α) compared to 1V136 (C57BL/6 mice) | B cell proliferation (human B cells; 1 and 10 μM, three donors) | AUC (Pharmacokinetic; serum) | Protein Binding (%) (dialyzed serum proteins) | Cytokine induction (IL-6, TNF-α) in human PBMC (in words) (human PBMC) | Maximum serum concentration compared to 1V136 (Pharmacokinetic; C57BL/6 mice, i.v. 500 nmol)
COCCOc1nc(N)c2nc(O)n(Cc3ccccc3)c2n1 [Compound 1V136, 9-benzyl-8-hydroxy-2-(2-methoxyethoxy) adenine, reference compound] | induced strong B cell proliferation | 0.08 ± 0.01 µM | 3.56 ± 0.38 | 0.36 ± 0.09 µM | 3.32 ± 0.54 ng/mL | 0.332 | 1.62 µM·h | highly insoluble in aqueous solution |  |  |  |  |  |  | 
COCCOc1nc(N)c2[nH]c(=O)n(Cc3ccc(C(=O)O)cc3)c2n1 [Compound 1V209, 4-{[6-Amino-2-(2-methoxyethoxy)-8-oxo-7H-purin-9(8H)-yl]methyl}benzoic Acid] |  |  |  |  |  |  |  |  | 35 ±1 mOsm/kg |  |  |  |  |  | 
COCCOc1nc(N)c2nc(O)n(Cc3ccc(C(=O)NCCOCCOCCOCCOCCOCCOCCN=[N+]=[N-])cc3)c2n1 [Compound 1a, 4-((6-amino-8-hydroxy-2-(2-methoxyethoxy)-9H-purin-9-yl)methyl)-N-(20-azido-3,6,9,12,15,18-hexaoxaicosyl)benzamide] |  | 4.13 ± 0.97 µM | 2.9 ± 0.06 | 8.18 ± 1.91 µM | 2.60 ± 0.49 ng/mL |  |  |  |  | minimum induction of proinflammatory cytokines |  |  |  |  | 
COCCOc1nc(N)c2nc(O)n(Cc3ccc(C(=O)NCCOCCOCCOCCOCCOCCOCCn4cc(CCC(=O)O)nn4)cc3)c2n1 [Compound 1b, 3-(1-(1-(4-((6-amino-8-hydroxy-2-(2-methoxyethoxy)-9H-purin-9-yl)methyl)phenyl)-1-oxo-5,8,11,14,17,20-hexaoxa-2-azadocosan-22-yl)-1H-1,2,3-triazol-4-yl)propanoic acid] |  | 4.99 ± 0.7 µM | 3.04 ± 0.23 | 10.6 ± 1.74 µM | 2.46 ± 0.36 ng/mL |  |  |  | 240 mOsm/kg and 240 ± 10 mOsm/kg | significantly less cytokine levels; also recorded: minimum induction of proinflammatory cytokines | minimally induced proliferation; also recorded: undetectable | 5.93 µM·h |  |  | 
COCCOc1nc(N)c2nc(O)n(Cc3ccc(C(=O)NCCOCCOCCOCCOCCOCCOCCN)cc3)c2n1 [Compound 1c, 4-((6-amino-8-hydroxy-2-(2-methoxyethoxy)-9H-purin-9-yl)methyl)-N-(20-amino-3,6,9,12,15,18-hexaoxaicosyl)benzamide] |  | 1.19 ± 0.2 µM | 3.27 ± 0.39 | 3.9 ± 1.06 µM | 5.19 ± 1.96 ng/mL |  |  |  |  | significantly less cytokine levels; also recorded: minimum induction of proinflammatory cytokines |  |  | 51.3 ±6.4% | higher potencies than the corresponding compounds with carboxyl-terminals | 
COCCOc1nc(N)c2nc(O)n(Cc3ccc(C(=O)NCCOCCOCCOCCOCCOCCOCCOCCOCCOCCOCCN=[N+]=[N-])cc3)c2n1 [Compound 2a, 4-((6-amino-8-hydroxy-2-(2-methoxyethoxy)-9H-purin-9-yl)methyl)-N-(32-azido-3,6,9,12,15,18,21,24,27,30-decaoxadotriacontyl)benzamide] |  | 5.91 ± 1.33 µM | 3.55 ± 0.14 | 6.93 ± 3.54 µM | 2.72 ± 0.34 ng/mL |  |  |  |  | minimum induction of proinflammatory cytokines |  |  |  |  | 
COCCOc1nc(N)c2nc(O)n(Cc3ccc(C(=O)NCCOCCOCCOCCOCCOCCOCCOCCOCCOCCOCCn4cc(CCC(=O)O)nn4)cc3)c2n1 [Compound 2b, 3-(1-(1-(4-((6-amino-8-hydroxy-2-(2-methoxyethoxy)-9H-purin-9-yl)methyl)phenyl)-1-oxo-5,8,11,14,17,20,23,26,29,32-decaoxa-2-azatetratriacontan-34-yl)-1H-1,2,3-triazol-4-yl)propanoic acid] |  | 2.67 ± 0.75 µM | 3.15 ± 0.23 | 4.42 ± 1.18 µM | 2.79 ± 0.47 ng/mL |  |  |  |  | significantly less cytokine levels; also recorded: minimum induction of proinflammatory cytokines | minimally induced proliferation; also recorded: undetectable |  |  |  | 
COCCOc1nc(N)c2nc(O)n(Cc3ccc(C(=O)NCCOCCOCCOCCOCCOCCOCCOCCOCCOCCOCCN)cc3)c2n1 [Compound 2c, 4-((6-amino-8-hydroxy-2-(2-methoxyethoxy)-9H-purin-9-yl)methyl)-N-(32-amino-3,6,9,12,15,18,21,24,27,30-decaoxadotriacontyl)benzamide] |  | 1.16 ± 0.39 µM | 3.23 ± 0.27 | 2.24 ± 0.33 µM | 2.89 ± 0.49 ng/mL |  |  |  |  | minimum induction of proinflammatory cytokines |  |  | 57.6 ± 1.2% | higher potencies than the corresponding compounds with carboxyl-terminals | 
COCCOc1nc(N)c2nc(O)n(Cc3ccc(C(=O)NCCOCCOCCOCCOCCOCCOCCOCCOCCOCCOCCOCCOCCOCCOCCOCCOCCOCCOCCOCCN)cc3)c2n1 [Compound 3, 4-((6-amino-8-hydroxy-2-(2-methoxyethoxy)-9H-purin-9-yl)methyl)-N-(59-amino-3,6,9,12,15,18,21,24,27,30,33,36,39,42,45,48,51,54,57-nonadecaoxanonapentacontyl)benzamide] |  | 0.9 ± 0.29 µM | 3.58 ± 0.58 | 1.79 ± 0.77 µM | 4.10 ± 1.33 ng/mL |  |  |  |  |  | induced B cell proliferation only at 10 μM | 41.4 µM·h | 79.5 ± 1.35% |  | significantly higher maximum serum concentrations
